Compound activity: PubChem BioAssay, Sanford-Burnham Center for Chemical Genomics
STEP inh: blocks human striatal-enriched tyrosine phosphatase; P54829; recombinant STEP, OMFP fluorogenic substrate, fluorescence; inhibition, % at 20 µM; hit rate 0.25% among 360,000;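 active = inhibition at 20 µM, scaled per plate between control wells, above about 37%, limit read from the data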
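Material: STEP (striatal-enriched tyrosine phosphatase) enzyme, cell-free | Medium: 50 mM Bis-Tris pH 6.0 with 2.5 mM DTT and 0.005% Tween 20 | Read-out: Percent inhibition scaled to no-enzyme and uninhibited-enzyme controls, plate-pattern corrected | Signal: Fluorescence read at 480 nm ex / 540 nm em | Times: 20 min reaction, room temperature, in the dark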
DNMT1 block: blocks human DNA methyltransferase DNMT1; AID 588458; P26358; DNMT1 molecular beacon, Hinp1I cleavage, fluorescence; inhibition (reported as % activation of signal), % at 10 µM; hit rate 0.83% among 360,000; in the data active = inhibition above about 50%
Scp1 inh: Scp-1 (human) phosphatase inhibition. hit rate 0.88% among 340,000. AID 493091. Q9GZU7. Recombinant Scp1, phosphopeptide, malachite green phosphate absorbance. inhibition, % at 20 µM;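 active = inhibition above about 50% at 20 µM, limit read from the data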
Target sequence (Q9GZU7 76-261 limits assumed): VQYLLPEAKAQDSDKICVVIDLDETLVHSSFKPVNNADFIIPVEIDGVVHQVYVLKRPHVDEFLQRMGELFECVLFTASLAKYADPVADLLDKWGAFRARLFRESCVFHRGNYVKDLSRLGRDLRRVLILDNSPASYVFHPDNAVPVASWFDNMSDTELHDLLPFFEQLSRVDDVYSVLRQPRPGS
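assay system = SCP-1 phosphatase catalytic domain, residues 76-261 | buffer or medium = 50 mM Tris acetate pH 5.5, 0.005% Tween-20, 10 mM MgCl2 | incubation = enzyme reaction 45 min at room temperature, colour 5 min, stabilisation 30 min | signal = Phosphate-binding colour reagent, absorbance read at 630 nm | measure = % inhibition at 20 µM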
Rpn11 inh: Rpn11 (human) deubiquitinase inhibition. O00487. human 26S proteasome, Ub4-pepOG fluorescence polarization; 20S core pre-blocked with epoxomicin. inhibition, % at 20 µM. hit rate 0.59% among 360,000. AID 588493;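 active = inhibition at 20 µM, scaled to each plate's controls, above about 33%, limit read from the data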
Target sequence (O00487 whole entry, looked up): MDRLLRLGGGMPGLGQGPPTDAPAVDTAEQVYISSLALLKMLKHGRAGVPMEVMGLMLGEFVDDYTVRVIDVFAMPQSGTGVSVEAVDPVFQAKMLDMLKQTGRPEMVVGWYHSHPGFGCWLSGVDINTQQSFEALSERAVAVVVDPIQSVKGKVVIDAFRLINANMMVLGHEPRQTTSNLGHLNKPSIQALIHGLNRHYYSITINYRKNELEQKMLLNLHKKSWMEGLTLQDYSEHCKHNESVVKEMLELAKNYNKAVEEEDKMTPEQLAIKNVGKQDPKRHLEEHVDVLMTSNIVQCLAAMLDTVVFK
LMPTP inh: blocks human LMPTP phosphatase | recombinant LMPTP-A, OMFP fluorogenic substrate, fluorescence intensity | hit rate 0.22% among 360,000 | P24666 | inhibition, % at 20 µM | AID 651560;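 active = compounds that cut the enzyme signal by at least half of the control window in the single-dose screen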
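Assay system: LMPTP-A enzyme. Input: 0.625 nM LMPTP-A final. Probe or stimulus: 400 µM OMFP. Compound dosing: single 20 µM dose. Schedule: 50 min dark incubation at room temperature. Detection: fluorescence intensity of OMFP turnover product. Read-out: percent inhibition versus substrate-only and uninhibited controls. Benchmarks: no-enzyme low control, uninhibited high control.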
Scp1 confirm: Scp-1 (human) inhibition, single-dose confirmed. recombinant SCP-1 catalytic domain, phosphate release, malachite green absorbance. shares compounds with Scp1 inh. hit rate 61% among 2,500. inhibition, % at 20 µM. AID 540281
MG interference: interferes with malachite green readout, flagging false Scp-1 hits. shares compounds with Scp1 inh. Colorimetric interference counterscreen, malachite green absorbance 630 nm. apparent inhibition (interference), % at 20 µM. 2,500 tested, under 10 active;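 note: compounds added after enzyme reaction finished so only phosphate colour detection is probed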
Scp-1 Tm shift: binds human Scp-1, shifting its melting temperature; shares compounds with Scp1 inh; Recombinant SCP1, Sypro Orange thermal shift Tm; thermal shift relative to vanadate control, % at 40 µM; hit rate 25% among 1,500; AID 540329;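 active = substances whose mean melting-temperature shift, as a percentage of the reference inhibitor's shift, reaches about 5.3%, limit read from the data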
Beacon interf DR: shows spectral interference in the DNMT1 beacon assay. shares compounds with DNMT1 block. molecular beacon fluorescence, spectral interference counter-screen. IC50, µM. 200 tested, under 10 active. AID 602382; call rule not given here
DNMT1 confirm: confirmation of human DNMT1 inhibitors; shares compounds with DNMT1 block; DNMT1 molecular beacon HinP1I cleavage, fluorescence; inhibition, % at 10 µM; hit rate 8% among 2,300;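 active = average inhibition of at least 30% in the single-concentration confirmation test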
DNMT1 interf: beacon fluorescence artifact counter-screen; shares compounds with DNMT1 block; DNMT1 molecular beacon spectral interference counterscreen, fluorescence 485/520; activation (fluorescence interference), % at 10 µM; hit rate 1% among 2,300;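 active = activation of at least 30% at 10 µM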;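 note: DNMT1 catalytic domain with a HinP1I cleavage step and a FAM/dabcyl DNA beacon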
A number is an active result; i = inactive; nt = no result given. The list is not random: actives were taken first. Their share in the collection is about 2%.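 Rule for the calls, unless noted: active = inhibition of at least 30% at 20 µM; inactive = the rest.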

SMILES	STEP inh	DNMT1 block	Scp1 inh	Rpn11 inh	LMPTP inh	Scp1 confirm	MG interference	Scp-1 Tm shift	DNMT1 confirm	DNMT1 interf	others
CN1CCN(CC(=O)Nc2ccc([N+](=O)[O-])cc2C(=O)c2ccccc2)CC1	i	i	i	i	i	nt	nt	nt	nt	nt
O=C(O)CCn1cc(C=C2C(=O)NC(=S)NC2=O)c(-c2cccc(Cl)c2)n1	i	i	67.1	i	i	42.4	i	i	nt	nt
O=C1c2ccccc2-n2nnnc2C2c3ccccc3-n3nncc3CN12 (stereo not given)	i	i	nt	i	i	nt	nt	nt	nt	nt
CCCC[N+]12CCC(CC1)C(C(=O)c1cccs1)C2 (stereo not given)	i	i	98.0	i	i	103.1	i	i	nt	nt
CN1C(=O)NC(=O)/C(=C\c2ccc([N+](=O)[O-])o2)C1=O	44.3	101.1	53.0	i	i	nt	nt	nt	112.3	i	Beacon interf DR=i
CCCC(=O)c1c(O)[nH]c(=O)[nH]c1=O	i	i	i	i	i	nt	nt	nt	nt	nt
CC(C)CC(NC(=O)CCCNC(=O)CCC(=O)OC1O[C@H]2OC3(C)CC[C@H]4[C@H](C)CCC(C1C)C24OO3)C(=O)O (stereo not given in full)	i	i	95.1	i	i	i	i	nt	nt	nt
N#CC(C#N)=C(N)c1cccnc1	i	61.7	i	i	i	nt	nt	nt	i	i
C=C1C/C(=C/C)C(=O)O[C@@H]2CCN3CC=C(COC(=O)[C@]1(C)O)[C@H]23	i	i	i	i	i	nt	nt	nt	nt	nt
COc1ccc(N=Nc2c(O)[nH]c(=S)[nH]c2=O)cc1	i	i	i	nt	i	nt	nt	nt	nt	nt
Cc1cc(C)cc(N2C(=O)NC(=O)/C(=C\C=C\c3ccco3)C2=O)c1	i	74.1	i	i	i	nt	nt	nt	i	i
CCCCCn1c(=O)c(C(=O)Nc2ccccn2)c(O)c2ccccc21	i	i	i	i	i	nt	nt	nt	nt	nt
O=C1c2ccccc2-c2cccc3cccc1c23	i	54.3	i	i	i	nt	nt	nt	34.6	i	Beacon interf DR=i
Cn1cccc1/C=C1/C(=O)NC(=O)N(Cc2ccc(F)cc2)C1=O	i	i	i	i	i	nt	nt	nt	nt	nt
CC[N+](C)(CC)CCCCOc1ccc2c(c1)C(=O)c1cc(OCCCC[N+](C)(CC)CC)ccc1-2	i	53.6	102.7	i	i	62.0	i	i	39.1	i	Beacon interf DR=i
COc1cc(C)c(-c2nc(CN3C[C@@H]4C[C@@H](C3)c3cccc(=O)n3C4)c(C)o2)cc1C	i	i	i	i	i	nt	nt	nt	nt	nt
